PMC9380703 (RSC Advances, 2022)

Columns and labels:
Format in all cases: cell-based
[1] = test system: HeLa (human cervical cancer cells); test: MTT cytotoxicity assay, HeLa cells; details: 48 h, read-out: IC50 ± SD HeLa
In short: (§1)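 Cells exposed to test compounds for 48 h; viability read by MTT. IC50 computed from triplicate experiments and reported as mean ± SD, with paclitaxel as positive control. BEAS-2B normal lung epithelial cells assayed alongside the cancer lines.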

[2] = test system: BEAS-2B (normal human lung epithelial cells); test: MTT cytotoxicity assay, BEAS-2B normal cells; details: 48 h, read-out: IC50 ± SD BEAS-2B
In short: as §1

[3] = test system: MCF-7 (breast cancer); test: MTT cytotoxicity assay, MCF-7 cells; details: Homo sapiens, MCF7, 48 h, read-out: IC50 ± SD MCF-7
In short: as §1

[4] = test system: A549 (non-small lung carcinoma) cells; test: MTT cytotoxicity assay, A549 cells; details: Homo sapiens, A549, 48 h, read-out: IC50 ± SD A549
In short: as §1

Structure (SMILES) | IC50 [1] [nM] | IC50 [2] [nM] | IC50 [3] [nM] | IC50 [4] [nM]
C[C@]12CC[C@H](O)C[C@H]1CC[C@@H]1[C@@H]2C[C@@H](O)[C@]2(C)[C@@H](C3=CC(=O)OC3)CC[C@]12O [Compound 6, digoxigenin] | 770 ± 230 | 2580 ± 110 | 1440 ± 10 | 1280 ± 230
CC(=O)O[C@H]1C[C@H](O[C@H]2[C@@H](O)C[C@H](O[C@H]3[C@@H](O)C[C@H](O[C@H]4CC[C@@]5(C)[C@H](CC[C@@H]6[C@@H]5C[C@@H](O)[C@]5(C)[C@@H](C7=CC(=O)OC7)CC[C@]65O)C4)O[C@@H]3C)O[C@@H]2C)O[C@H](C)[C@H]1O [Compound 8, acetyldigoxin] | 130 ± 7 | 250 ± 60 | 190 ± 60 | 150 ± 10
CC(=O)O[C@H]1C[C@H](O[C@H]2[C@@H](O)C[C@H](O[C@H]3[C@@H](O)C[C@H](O[C@H]4CC[C@@]5(C)[C@H](CC[C@@H]6[C@@H]5C[C@@H](O)[C@]5(C)[C@@H](C7=CC(=O)OC7)CC[C@]65O)C4)O[C@@H]3C)O[C@@H]2C)O[C@H](C)[C@H]1O[C@@H]1O[C@H](CO)[C@@H](O)[C@H](O)[C@H]1O [Compound 9, lanatoside C] | 130 ± 13 | 370 ± 100 | 240 ± 110 | 190 ± 30
CC(=O)O[C@H]1C(=O)[C@@]2(C)[C@H]([C@H](OC(=O)c3ccccc3)[C@]3(O)C[C@H](OC(=O)[C@H](O)[C@@H](NC(=O)c4ccccc4)c4ccccc4)C(C)=C1C3(C)C)[C@]1(OC(C)=O)CO[C@@H]1C[C@@H]2O [Paclitaxel, reference compound] | 20 ± 10 | 130 ± 30 | 110 ± 50 | 60 ± 40
